Data taken from ChEMBL document CHEMBL3616369, “N-O-Isopropyl Sulfonamido-Based Hydroxamates as Matrix Metalloproteinase Inhibitors: Hit Selection and in Vivo Antiangiogenic Activity” (J Med Chem, 2015).
Activity calls are given as the source filed them. No cut-off for these calls is given here.

Experiments:
[1] = target: T1, Interstitial collagenase (Homo sapiens, UniProt P03956); assay: Inhibition of recombinant human activated-MMP1 using Mca-Lys-Pro-Leu-Gly-Leu-Dap(Dnp)-Ala-Arg-NH2 as fluorogenic substrate incubated for 4 hrs followed by substrate addition measured every 10 secs for 20 mins by fluorometric assay
T1 sequence (P03956 whole entry): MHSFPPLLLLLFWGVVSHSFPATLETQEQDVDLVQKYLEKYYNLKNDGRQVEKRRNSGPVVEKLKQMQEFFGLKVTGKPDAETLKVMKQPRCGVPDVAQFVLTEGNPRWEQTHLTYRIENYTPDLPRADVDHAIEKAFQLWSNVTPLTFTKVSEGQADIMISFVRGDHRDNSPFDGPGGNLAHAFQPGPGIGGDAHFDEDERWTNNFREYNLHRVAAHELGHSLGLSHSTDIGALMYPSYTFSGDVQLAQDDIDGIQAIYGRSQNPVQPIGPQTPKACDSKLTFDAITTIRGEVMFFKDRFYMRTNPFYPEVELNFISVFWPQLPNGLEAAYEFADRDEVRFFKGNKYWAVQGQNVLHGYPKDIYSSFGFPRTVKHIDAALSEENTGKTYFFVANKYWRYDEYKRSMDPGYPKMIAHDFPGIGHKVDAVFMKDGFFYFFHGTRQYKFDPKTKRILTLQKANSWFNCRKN
How it was run: (§1)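 Recombinant human MMPs. Pro-forms activated with APMA: MMP-2 2 mM 1 h, MMP-9 1 mM 1 h, MMP-1 2 mM 2 h, MMP-13 1 mM 35 min, all 37 °C. MMP-3 activated with trypsin 4.4 µg/mL 30 min, then soybean trypsin inhibitor. Final enzyme 0.5 (MMP-2), 1.3 (MMP-9), 1.0 (MMP-14cd), 2.0 (MMP-1), 0.66 (MMP-13), 5 nM (MMP-3). Preincubated with inhibitor 4 h at 25 °C in Tris 50 mM pH 7.5, NaCl 150 mM, CaCl2 10 mM, Brij 35 0.05%, DMSO 1%. Substrate 2 µM final; fluorescence (ex 325/em 395 nm) every 10 s for 20 min. IC50 from vi/vo = 1/(1+[I]/IC50).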

[2] = tested on: HUVEC; assay: Inhibition of cell migration in human HUVEC at 0.001 to 10 uM after 6 hrs using modified Boyden chambers; type: functional, cell-based
How it was run: (§2)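 Modified Boyden chamber. HUVEC (5x10^4), PBS-washed, in serum-free medium with or without inhibitor in upper compartment; 10% FBS or serum-free medium below. 8 µm polycarbonate filters coated with collagen 50 µg/mL (migration, 6 h) or matrigel 1 mg/mL (invasion, overnight). Cells on lower surface ethanol-fixed, stained, counted blind in eight fields. Three experiments in duplicate; one-way ANOVA.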

[3] = target: Matrix metalloproteinase-14 (Homo sapiens, UniProt P50281); assay: Inhibition of recombinant human catalytic domain MMP14 using Mca-Lys-Pro-Leu-Gly-Leu-Dap(Dnp)-Ala-Arg-NH2 as fluorogenic substrate incubated for 4 hrs followed by substrate addition measured every 10 secs for 20 mins by fluorometric assay; how it was run: as §1
[4] = target: T2, 72 kDa type IV collagenase (Homo sapiens, UniProt P08253); assay: Inhibition of MMP2 gelatinase activity in human HUVEC at 0.001 to 10 uM by gel zymography
How it was run: (§3)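 Gelatin zymography on 10% polyacrylamide gels with 0.1% gelatin and SDS, samples unheated. Gels renatured 30 min at room temperature. Either untreated-HUVEC conditioned medium run and gel lane slices developed overnight at 37 °C in developing buffer containing inhibitor, or medium from inhibitor-treated HUVEC developed overnight without inhibitor. Coomassie stained; bands quantified by densitometry.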
Target sequence in this assay (P08253 110-660 limits assumed): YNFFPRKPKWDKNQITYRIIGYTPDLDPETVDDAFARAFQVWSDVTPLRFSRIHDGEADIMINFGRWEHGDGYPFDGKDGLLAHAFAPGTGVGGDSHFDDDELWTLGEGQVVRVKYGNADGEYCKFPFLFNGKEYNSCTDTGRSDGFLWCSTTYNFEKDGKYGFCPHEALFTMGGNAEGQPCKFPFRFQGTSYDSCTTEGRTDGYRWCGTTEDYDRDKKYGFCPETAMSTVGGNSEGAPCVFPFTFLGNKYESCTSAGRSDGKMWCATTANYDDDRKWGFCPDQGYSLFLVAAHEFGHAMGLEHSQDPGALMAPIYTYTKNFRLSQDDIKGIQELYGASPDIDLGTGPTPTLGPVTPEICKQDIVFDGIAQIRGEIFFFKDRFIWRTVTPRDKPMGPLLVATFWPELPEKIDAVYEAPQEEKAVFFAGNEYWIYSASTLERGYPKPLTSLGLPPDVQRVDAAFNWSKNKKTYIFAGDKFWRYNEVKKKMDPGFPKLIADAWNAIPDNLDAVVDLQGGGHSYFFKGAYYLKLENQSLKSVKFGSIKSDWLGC

[5] = tested on: HUVEC; assay: Inhibition of FBS-induced capillary-like network organization in human HUVEC at 0.001 to 10 uM after 6 hrs by matrigel assay; type: functional, cell-based
How it was run: (§4)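 Matrigel (10 mg/mL) polymerized 1 h at 37 °C. HUVEC (50x10^4/well) in complete medium with 10% FBS, with or without inhibitor at various concentrations, layered on top. After 6 h, capillary-like organization imaged by inverted microscope; mesh number counted as tubulogenic efficiency.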

[6] = target: T3, Matrix metalloproteinase-9 (Homo sapiens, UniProt P14780); assay: Inhibition of MMP9 gelatinase activity in human HUVEC at 0.001 to 10 uM by gel zymography; how it was run: as §3
T3 sequence (P14780 whole entry): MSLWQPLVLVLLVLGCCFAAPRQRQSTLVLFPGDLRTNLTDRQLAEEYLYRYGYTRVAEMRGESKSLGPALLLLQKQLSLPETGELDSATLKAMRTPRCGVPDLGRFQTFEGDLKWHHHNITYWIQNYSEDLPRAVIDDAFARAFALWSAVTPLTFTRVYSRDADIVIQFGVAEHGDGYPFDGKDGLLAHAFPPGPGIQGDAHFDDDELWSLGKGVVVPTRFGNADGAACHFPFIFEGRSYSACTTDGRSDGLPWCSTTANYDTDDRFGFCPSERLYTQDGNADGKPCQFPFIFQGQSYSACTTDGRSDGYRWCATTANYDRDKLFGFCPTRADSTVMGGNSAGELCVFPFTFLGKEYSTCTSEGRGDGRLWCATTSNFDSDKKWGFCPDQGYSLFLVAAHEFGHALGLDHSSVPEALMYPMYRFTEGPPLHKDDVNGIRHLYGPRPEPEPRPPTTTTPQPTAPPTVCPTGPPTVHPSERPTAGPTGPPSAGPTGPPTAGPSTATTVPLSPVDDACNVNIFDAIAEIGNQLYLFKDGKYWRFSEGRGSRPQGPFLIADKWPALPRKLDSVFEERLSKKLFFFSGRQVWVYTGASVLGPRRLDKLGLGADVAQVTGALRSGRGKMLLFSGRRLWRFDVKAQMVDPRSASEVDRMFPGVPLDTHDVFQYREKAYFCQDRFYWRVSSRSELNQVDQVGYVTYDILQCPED

[7] = tested on: HUVEC; assay: Inhibition of FBS-induced cell invasion in human HUVEC at 0.001 to10 uM after overnight incubation using modified Boyden chambers; type: functional, cell-based; how it was run: as §2
[8] = target: T3, Matrix metalloproteinase-9; assay: Inhibition of recombinant human activated-MMP9 using Mca-Lys-Pro-Leu-Gly-Leu-Dap(Dnp)-Ala-Arg-NH2 as fluorogenic substrate incubated for 4 hrs followed by substrate addition measured every 10 secs for 20 mins by fluorometric assay; how it was run: as §1
[9] = target: T2, 72 kDa type IV collagenase; assay: Inhibition of recombinant human activated-MMP2 using Mca-Lys-Pro-Leu-Gly-Leu-Dap(Dnp)-Ala-Arg-NH2 as fluorogenic substrate incubated for 4 hrs followed by substrate addition measured every 10 secs for 20 mins by fluorometric assay; how it was run: as §1
Target sequence in this assay (P08253 whole entry): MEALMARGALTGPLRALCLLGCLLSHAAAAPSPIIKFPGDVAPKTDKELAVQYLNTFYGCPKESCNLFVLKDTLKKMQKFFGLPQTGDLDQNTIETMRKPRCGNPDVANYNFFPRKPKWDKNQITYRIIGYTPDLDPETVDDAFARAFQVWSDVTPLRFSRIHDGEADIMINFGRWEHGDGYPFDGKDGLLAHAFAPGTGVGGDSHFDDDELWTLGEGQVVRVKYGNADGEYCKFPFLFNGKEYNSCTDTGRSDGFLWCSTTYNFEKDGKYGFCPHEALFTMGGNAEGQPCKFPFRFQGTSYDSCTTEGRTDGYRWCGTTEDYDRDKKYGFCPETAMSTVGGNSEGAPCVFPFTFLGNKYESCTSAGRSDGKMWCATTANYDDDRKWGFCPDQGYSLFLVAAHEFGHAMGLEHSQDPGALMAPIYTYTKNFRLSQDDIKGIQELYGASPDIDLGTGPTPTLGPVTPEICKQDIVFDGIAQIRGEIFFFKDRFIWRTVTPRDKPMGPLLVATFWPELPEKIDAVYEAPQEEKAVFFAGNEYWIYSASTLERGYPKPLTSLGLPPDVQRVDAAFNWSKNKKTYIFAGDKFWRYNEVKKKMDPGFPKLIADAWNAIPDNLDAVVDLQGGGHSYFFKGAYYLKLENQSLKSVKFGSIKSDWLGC

[10] = tested on: HUVEC; assay: Inhibition of FBS-induced network efficiency of human HUVEC assessed as reduction of number of meshes at 0.001 to 10 uM after 6 hrs by matrigel assay; type: functional, cell-based; how it was run: as §4
[11] = tested on: HUVEC; assay: Inhibition of PMA-stimulated MMP2 mRNA expression in human HUVEC after 24 hrs by QT-PCR analysis; type: functional, cell-based
How it was run: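 HUVEC starved, PMA pre-treated (30 nM, 3 h), then exposed to inhibitor for 24 h before RNA extraction. Real-time PCR with SYBR Green, 45 cycles (95 °C 10 s, 60 °C 15 s, 72 °C 15 s), with melting-curve check.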

[12] = tested on: HUVEC; assay: Inhibition of PMA-stimulated MMP2 protein expression in human HUVEC after 24 hrs by Western blot analysis relative to control; type: functional
How it was run: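 HUVEC (2x10^6) seeded, attached one day, starved 6 h in serum-free medium with 2% BSA. Pre-treated 3 h with 30 nM PMA, then exposed to inhibitor (10 µM) or DMSO vehicle for 24 h. Conditioned media and cell proteins collected. Equal protein on 10% SDS-PAGE, PVDF blot, milk block, anti-MMP-2, MMP-9 and β-actin antibodies, HRP/ECL detection.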

[13] = target: Collagenase 3 (Homo sapiens, UniProt P45452); assay: Inhibition of recombinant human activated-MMP13 using Mca-Lys-Pro-Leu-Gly-Leu-Dap(Dnp)-Ala-Arg-NH2 as fluorogenic substrate incubated for 4 hrs followed by substrate addition measured every 10 secs for 20 mins by fluorometric assay; how it was run: as §1
[14] = target: Stromelysin-1 (Homo sapiens, UniProt P08254); assay: Inhibition of recombinant human activated-MMP3 using Mca-Lys-Pro-Leu-Gly-Leu-Dap(Dnp)-Ala-Arg-NH2 as fluorogenic substrate incubated for 4 hrs followed by substrate addition measured every 10 secs for 20 mins by fluorometric assay; how it was run: as §1
Chain of Stromelysin-1 (P08254 whole entry): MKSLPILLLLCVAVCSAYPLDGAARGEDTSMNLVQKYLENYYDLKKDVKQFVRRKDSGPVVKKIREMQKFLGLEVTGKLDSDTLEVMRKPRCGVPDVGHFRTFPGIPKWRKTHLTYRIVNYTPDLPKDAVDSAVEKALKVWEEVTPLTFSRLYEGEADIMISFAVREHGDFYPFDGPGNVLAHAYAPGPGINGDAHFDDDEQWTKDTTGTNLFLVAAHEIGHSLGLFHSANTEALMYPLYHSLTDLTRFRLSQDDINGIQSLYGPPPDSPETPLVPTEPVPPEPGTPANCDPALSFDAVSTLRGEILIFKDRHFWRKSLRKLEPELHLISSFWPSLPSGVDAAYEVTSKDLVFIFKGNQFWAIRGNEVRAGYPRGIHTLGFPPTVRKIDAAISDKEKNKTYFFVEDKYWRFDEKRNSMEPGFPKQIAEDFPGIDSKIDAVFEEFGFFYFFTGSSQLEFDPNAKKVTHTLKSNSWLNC

[15] = tested on: U-87 MG; assay: Antiinvasive activity in human U87MG cells after 24 hrs by Transwell matrigel assay; type: functional, U-87MG ATCC
[16] = target: T3, Matrix metalloproteinase-9; settings: HUVEC, 0.1 uM
[17] = target: T2, 72 kDa type IV collagenase; assay: Inhibition of MMP2 gelatinase activity in human HUVEC at 0.1 uM by gel zymography; how it was run: as §3
Target sequence in this assay (P08253 110-660 limits assumed): as the sequence (P08253 110-660 limits assumed) above

[18] = target: T2, 72 kDa type IV collagenase; assay: Inhibition of MMP2 gelatinase activity in human HUVEC by gel zymography; how it was run: as §3
Target sequence in this assay (P08253 110-660 limits assumed): as above

[19] = tested on: HUVEC; assay: Inhibition of FBS-induced cell invasion in human HUVEC after overnight incubation using modified Boyden chambers; type: functional, cell-based; how it was run: as §2
[20] = target: T3, Matrix metalloproteinase-9; assay: Inhibition of MMP9 gelatinase activity in human HUVEC by gel zymography; how it was run: as §3

IC50 [1] [nM] | IC50 [3] [nM] | inhibition [4] | inhibition [6] | IC50 [8] [nM] | IC50 [9] [nM] | IC50 [13] [nM] | IC50 [14] [nM] | inhibition [16] | inhibition [17] | inhibition [18] | inhibition [20] | Structure (SMILES) | inhibition [2] | inhibition [5] | inhibition [7] | inhibition [10] | inhibition [11] | fold change (FC) [12] | Activity [15] [%] | inhibition [19]
26000 | 5500 | inactive | inactive | 3900 | 590 | 1800 | – | – | – | – | – | CC(=O)NCC[C@H](C(=O)NO)N(OC(C)C)S(=O)(=O)c1ccccc1 | inactive | inactive | inactive | inactive | inactive | 0.9 | – | –
280 | – | – | – | 6.5 | – | – | 47 | – | – | – | – | CC(=O)NCC[C@H](C(=O)NO)N(OC(C)C)S(=O)(=O)c1ccc(-c2ccccc2)cc1 | – | – | – | – | – | – | – | –
– | – | – | – | – | – | – | – | – | – | – | – | CC(C)ON([C@@H](C(=O)NO)C(C)C)S(=O)(=O)c1ccc(-c2ccccc2)cc1 | – | – | – | – | – | – | 48 | –
660 | 23 | – | – | 2 | – | – | 20 | Active | Active | Dose-dependent effect | Dose-dependent effect | COc1ccc(-c2ccc(S(=O)(=O)N(OC(C)C)[C@H](CCNC(C)=O)C(=O)NO)cc2)cc1 | Active | Active | – | Active | – | – | – | Dose-dependent effect
